The source of these data is PMC4976638 (Biochemistry, 2016).

For data set [1], the target named is apoE3 (Homo sapiens, UniProt P02649, A303C). Briefly: Fluorescence of TMR-labeled apoE3. It is filed as binding. The procedure, abridged:
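ApoE3 A285C was labelled with TMR maleimide (dye:protein 1:1; native Cys112 possibly also labelled). It was preincubated 1 h at room temperature, then titrated stepwise with test compound while fluorescence was monitored to derive an apparent Kd. Buffer: 20 mM HEPES pH 7.4, 150 mM NaCl, 1 mM DTT, 1 mM EDTA, 25 °C.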

The target of data set [2] is T1, apoE3 (Homo sapiens, UniProt P02649). Briefly: SYPRO Orange displacement titration, apoE3. In kind it is binding. Conditions: Apparent dissociation constant Kd, Using SYPRO Orange, PBS pH 7.4, 25 °C. In a few lines: (§1)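 Adding apoE to SYPRO Orange increases its fluorescence and shifts the emission maximum to 575 nm. After a 1 h room-temperature protein preincubation, test compound was titrated stepwise and the decrease in SYPRO Orange fluorescence was fitted for an apparent Kd. Buffer: 10 mM phosphate pH 7.4, 150 mM NaCl, 1 mM DTT, 1 mM EDTA, 25 °C.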

Data set [3] concerns the target T2, apoE4 (Homo sapiens, UniProt P02649, C130R). The experiment in a line: SYPRO Orange displacement titration, apoE4. In kind it is binding. Conditions: Apparent dissociation constant Kd, Using SYPRO Orange, PBS pH 7.4, 25 °C. The procedure, abridged: as §1
The target of data set [4] is T1, apoE3. The experiment in a line: Quenching of ANS fluorescence, apoE3. In kind it is binding. Conditions: Apparent dissociation constant Kd, Using ANS, PBS pH 7.4, 25 °C. In a few lines:
(§2)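 Unlabelled apoE raises ANS fluorescence. Test compound was titrated stepwise into the apoE–ANS mixture after a 1 h room-temperature protein preincubation, and quenching of ANS fluorescence gave an apparent Kd. Buffer: 10 mM phosphate pH 7.4, 150 mM NaCl, 1 mM DTT, 1 mM EDTA, 25 °C.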

The target of data set [5] is T2, apoE4. Briefly: Quenching of ANS fluorescence, apoE4. In kind it is binding. In a few lines:
as §2

The target of data set [6] is apoE4 (Homo sapiens, UniProt P02649, C130R/S157C). In kind it is binding. The procedure, abridged: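 Alexa488-maleimide labelled the apoE4 S139C mutant after 20 mM DTT reduction (1–2 h, 37 °C), with a 10-fold molar dye excess overnight at 4 °C (>90% labelling). Labelled protein was preincubated 1 h at room temperature, then titrated stepwise with test compound to follow fluorescence decrease. Unlabelled apoE3 was then added. Buffer: 10 mM phosphate pH 7.4, 150 mM NaCl, 1 mM DTT, 1 mM EDTA, 25 °C.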

Data set [7] has as its target T2, apoE4. The experiment in a line: Analytical ultracentrifugation sedimentation velocity. As to conditions: 10 μM apoE4, 10 or 20 μM EZ-482, PBS. In a few lines:
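Recombinant apoE4 was expressed in E. coli BL21(DE3) as a His-tagged thioredoxin fusion, cleaved with PreScission protease (leaving N-terminal Gly-Pro), and dialysed into PBS. For sedimentation velocity, 10 μM apoE4 was run with 0, 10 or 20 μM test compound in PBS in a double-sector centerpiece (1.2 cm path), with absorbance at 290 nm recorded in continuous mode.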

Data set [8] addresses T1, apoE3. Briefly: Differential hydrogen-deuterium exchange MS, apoE3. It is filed as binding. In a few lines: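 ApoE3 stock (10 μM in PBS, 2 mM DTT) was incubated 2 h at 25 °C with test compound […]; controls had 2% DMSO. Exchange ran in D₂O PBS (pD 7.4, 25 °C, 30 s–30 min), with 1 μM apoE and 25 μM compound. Quench used fungal XIII/urea/formic acid on ice, then pepsin digestion, C18 LC and ESI-QTOF MS. Duplicates; 48 h back-exchange correction.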

Data set [9] deals with T2, apoE4. Briefly: Differential hydrogen-deuterium exchange MS, apoE4. In kind it is binding. As to conditions: 1 μM WT apoE4, 25 μM EZ-482, 25 °C.
Data set [10] is described as follows: Solubility in DMSO. In kind it is physicochemical.

T1 sequence (P02649 19-317): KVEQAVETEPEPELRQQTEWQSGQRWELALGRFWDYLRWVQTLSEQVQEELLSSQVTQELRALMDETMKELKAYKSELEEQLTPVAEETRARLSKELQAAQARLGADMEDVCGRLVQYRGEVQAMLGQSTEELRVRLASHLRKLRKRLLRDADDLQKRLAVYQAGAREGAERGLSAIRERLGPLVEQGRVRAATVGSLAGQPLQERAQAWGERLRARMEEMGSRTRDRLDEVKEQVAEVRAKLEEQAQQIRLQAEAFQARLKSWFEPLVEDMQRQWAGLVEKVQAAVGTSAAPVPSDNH
T2 sequence (P02649 19-317 C130R): as the sequence (P02649 19-317) above, with C112R counted along it
Chain of apoE4 (Homo sapiens, UniProt P02649, C130R/S157C) (P02649 19-317 C130R/S157C): as the sequence (P02649 19-317) above, with C112R, S139C counted along it
Chain of apoE3 (Homo sapiens, UniProt P02649, A303C) (P02649 19-317 A303C): as the sequence (P02649 19-317) above, with A285C counted along it

For the compound `Cn1nc(CC(=O)Nc2cc(S(=O)(=O)Nc3cccc(Cl)c3)ccc2O)c2ccccc2c1=O` [EZ-482, N-{5-[(3-chlorophenyl)sulfamoyl]-2-hydroxyphenyl}-2-(3-methyl-4-oxo-3,4-dihydrophthalazin-1-yl)acetamide], the Kd in data set [1] was determined as 7 ± 0.35 µM; in data set [2], 7.3 ± 0.53 µM; in [3] it was 7.6 ± 0.4 µM; in [4], 5.6 ± 0.7 µM; in data set [5], 7.5 ± 1 µM; in [6] it was 7.5 µM. Further, the “Effect on distribution of apoE oligomers” value in data set [7] is reported as “essentially unaffected”. Further, the “N-terminal allosteric effect by HDX, apoE3” value in data set [8] (1 μM WT apoE3, 25 μM EZ-482, 25 °C) is on record as “apoE3 N-terminal remained unaffected”. For the same compound, the “Binding site by HDX protection, apoE3” value in data set [8] (1 μM WT apoE3, 25 μM EZ-482 or 1X SYPRO Orange, 25 °C) is “Large protection was observed only in the C-terminal domain (229–235/234–243 and 258–265)”. In data set [9], the “Binding site by HDX protection, apoE4” value was “Large protection was observed only in the C-terminal domain (229–235/234–243 and 258–265)”. Further, the “Solubility in DMSO” value in data set [10] is reported as “reasonably soluble in DMSO”.
